Laboratory results: ChEMBL document CHEMBL1157699, “New small-size peptides possessing antifungal activity” (Bioorg Med Chem, 2010)
Residues, ends and D or L forms follow the SMILES beside them.

Assays:
Type in all cases: functional
Cryptococcus neoformans [1] = test: Antifungal activity against Cryptococcus neoformans ATCC 32264 assessed as inhibition of fungal growth at 12.5 uM after 48 hrs by microbroth dilution method; conditions: ATCC 32264, 48 h
In short: (§1)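 Cryptococcus run by CLSI M-27 A2 microbroth dilution in RPMI-1640. Peptide was diluted from DMSO stock to final 200, 100, 50, 25, 12.5, 6.25 and 3.125 µM. Inoculum was 1–5 × 10^3 CFU/ml from 24 h, 35 °C Sabouraud-chloramphenicol slants. Incubation was 48 h at 35 °C, moist and dark. % inhibition was taken from OD405 against a DMSO-containing growth control. Amphotericin B served as the positive control; tests in duplicate.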

Cryptococcus neoformans [2] = test: Antifungal activity against Cryptococcus neoformans ATCC 32264 assessed as inhibition of fungal growth at 25 uM after 48 hrs by microbroth dilution method; conditions: ATCC 32264, 48 h; in short: as §1
Cryptococcus neoformans [3] = test: Antifungal activity against Cryptococcus neoformans ATCC 32264 assessed as inhibition of fungal growth at 50 uM after 48 hrs by microbroth dilution method; conditions: ATCC 32264, 48 h; in short: as §1
Cryptococcus neoformans [4] = test: Antifungal activity against Cryptococcus neoformans ATCC 32264 assessed as inhibition of fungal growth at 200 uM after 48 hrs by microbroth dilution method; conditions: ATCC 32264, 48 h; in short: as §1
Cryptococcus neoformans [5] = test: Antifungal activity against Cryptococcus neoformans ATCC 32264 assessed as inhibition of fungal growth at 6.25 uM after 48 hrs by microbroth dilution method; conditions: ATCC 32264, 48 h; in short: as §1
Cryptococcus neoformans [6] = test: Antifungal activity against Cryptococcus neoformans ATCC 32264 assessed as inhibition of fungal growth at 3.125 uM after 48 hrs by microbroth dilution method; conditions: ATCC 32264, 48 h; in short: as §1
Cryptococcus neoformans [7] = test: Antifungal activity against Cryptococcus neoformans ATCC 32264 assessed as inhibition of fungal growth at 100 uM after 48 hrs by microbroth dilution method; conditions: ATCC 32264, 48 h; in short: as §1
Candida albicans [8] = test: Antifungal activity against Candida albicans ATCC 10231 assessed as inhibition of fungal growth at 25 uM after 24 hrs by microbroth dilution method; conditions: ATCC 10231, 24 h
In short: (§2)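 CLSI M-27 A2 broth microdilution in RPMI-1640. Peptides were taken from DMSO stocks to final 200–3.125 µM (twofold series). Inoculum was 1–5 × 10^3 CFU/ml from 24 h Sabouraud-chloramphenicol slant cultures at 35 °C. Plates were incubated 24 h at 35 °C in a moist dark chamber. OD405 was read, and % inhibition was taken against a DMSO-matched growth control. Amphotericin B served as the positive control; duplicates.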

Candida albicans [9] = test: Antifungal activity against Candida albicans ATCC 10231 assessed as inhibition of fungal growth at 50 uM after 24 hrs by microbroth dilution method; conditions: ATCC 10231, 24 h; in short: as §2
Candida albicans [10] = test: Antifungal activity against Candida albicans ATCC 10231 assessed as inhibition of fungal growth at 12.5 uM after 24 hrs by microbroth dilution method; conditions: ATCC 10231, 24 h; in short: as §2
Candida albicans [11] = test: Antifungal activity against Candida albicans ATCC 10231 assessed as inhibition of fungal growth at 200 uM after 24 hrs by microbroth dilution method; conditions: ATCC 10231, 24 h; in short: as §2
Candida albicans [12] = test: Antifungal activity against Candida albicans ATCC 10231 assessed as inhibition of fungal growth at 100 uM after 24 hrs by microbroth dilution method; conditions: ATCC 10231, 24 h; in short: as §2

Molecule	inhibition at 12.5 µM (Cryptococcus neoformans [1])	inhibition at 25 µM (Cryptococcus neoformans [2])	inhibition at 50 µM (Cryptococcus neoformans [3])	inhibition at 200 µM (Cryptococcus neoformans [4])	inhibition at 6.25 µM (Cryptococcus neoformans [5])	inhibition at 3.125 µM (Cryptococcus neoformans [6])	inhibition at 100 µM (Cryptococcus neoformans [7])	inhibition at 25 µM (Candida albicans [8])	inhibition at 50 µM (Candida albicans [9])	inhibition at 12.5 µM (Candida albicans [10])	inhibition at 200 µM (Candida albicans [11])	inhibition at 100 µM (Candida albicans [12])
C[C@H](N)C(=O)N[C@@H](C)C(=O)N[C@@H](C)C(=O)N[C@@H](C)C(N)=O (H-AAAA-NH2)	11.8%	20.4%	17.3%	25%	12.4%	5.93%	24.6%					
C[C@H](N)C(=O)N[C@@H](C)C(=O)N[C@@H](C)C(=O)N[C@@H](CCCCN)C(N)=O (H-AAAK-NH2)	31.1%	43%	57.9%	70.6%	0%	0%	62%					
CC[C@H](C)[C@H](NC(=O)[C@@H](N)CCCCN)C(=O)N[C@@H](CCC(N)=O)C(=O)N[C@@H](CCCNC(=N)N)C(N)=O (H-KIQR-NH2)	25.1%	26.9%	30.9%	47.6%	21.2%	20.9%	44.1%					
CC[C@H](C)[C@H](NC(=O)[C@H](CCC(N)=O)NC(=O)[C@@H](N)CCCCN)C(=O)N[C@@H](CCCCN)C(N)=O (H-KQIK-NH2)	0%	0%	0%	3.72%	0%	0%	0%					
C[C@H](NC(=O)[C@H](C)NC(=O)[C@H](C)NC(=O)[C@@H](N)CCCNC(=N)N)C(N)=O (H-RAAA-NH2)	6.08%	8.9%	8.43%	38.4%	4.96%	0%	8.45%					
C[C@H](NC(=O)[C@H](C)NC(=O)[C@@H](N)CCCNC(=N)N)C(=O)N[C@@H](CCCCN)C(N)=O (H-RAAK-NH2)	26.3%	39.1%	67.5%	78.6%	14.1%	0%	69.7%					
CC[C@H](C)[C@H](NC(=O)[C@H](C)NC(=O)[C@@H](N)CCCNC(=N)N)C(=O)N[C@@H](CCCCN)C(N)=O (H-RAIK-NH2)	0%	0%	0%	34.6%	0%	0%	29.1%					
CC[C@H](C)[C@H](NC(=O)[C@@H](NC(=O)[C@@H](N)CCCNC(=N)N)[C@@H](C)CC)C(=O)N[C@@H](CCCCN)C(N)=O (H-RIIK-NH2)	12.6%	20.9%	11.5%	42%	14.5%	8.74%	39.7%					
C[C@H](NC(=O)[C@H](CCC(N)=O)NC(=O)[C@@H](N)CCCNC(=N)N)C(=O)N[C@@H](CCCCN)C(N)=O (H-RQAK-NH2)	0%	0%	0%	0%	0%	0%	0%					
CC[C@H](C)[C@H](NC(=O)[C@H](CCC(N)=O)NC(=O)[C@@H](N)CCCNC(=N)N)C(=O)N[C@@H](CCCCN)C(N)=O (H-RQIK-NH2)	11.2%	17.5%	18.4%	55.4%	19.9%	12.2%	36.6%					
CC[C@H](C)[C@H](NC(=O)[C@H](CCC(N)=O)NC(=O)[C@@H](N)CCCNC(=N)N)C(=O)N[C@@H](CCCNC(=N)N)C(N)=O (H-RQIR-NH2)	3.34%	19.3%	18.8%	65.7%	0%	0%	40.2%					
C[C@@H]1[C@H](O)[C@@H](C)/C=C/C=C/C=C/C=C/C=C/C=C/C=C/[C@H](O[C@@H]2O[C@H](C)[C@@H](O)[C@H](N)[C@@H]2O)C[C@@H]2O[C@](O)(C[C@@H](O)C[C@@H](O)[C@H](O)CC[C@@H](O)C[C@@H](O)CC(=O)O[C@H]1C)C[C@H](O)[C@H]2C(=O)O [AMPHOTERICIN B]	100%	100%	100%	100%	100%	100%	100%	100%	100%	100%	100%	100%
CC(=O)N1CCN(c2ccc(OCC3COC(Cn4ccnc4)(c4ccc(Cl)cc4Cl)O3)cc2)CC1 (stereo unspecified) [KETOCONAZOLE]	100%	100%	100%	100%	100%	100%	100%	100%	100%	100%	100%	100%
H-NRRMKWKK-NH2	6.64%	6.71%	23.3%	63.6%			34.8%	0%	0%	0%	11%	4.59%
